{"source": "paper PMC4144739", "about": "(The Journal of Experimental Medicine, 2014)", "key": {"[1]": {"test": "Solubility in physiological buffers", "assay_type": "physicochemical"}, "[2]": {"conditions": "uric acid administration; ref Scott et al., 2002; cited from earlier work"}, "[3]": {"tested_on": "inflammasomes in monocytes", "conditions": "crystals of uric acid; cited from earlier work"}, "[4]": {"test": "EAE induced by adoptive transfer of Th17 lymphocytes, clinical signs", "assay_type": "in vivo, mouse (C57BL/6J)", "conditions": "2 µg daily for 21 d beginning the day after adoptive transfer; groups of 10 mice", "how_it_was_run": "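Donor female C57BL/6J mice were immunised s.c. with MOG35-55 in CFA. On day 10, spleen and draining lymph node cells were restimulated for 3 d with 10 µg/ml MOG35-55 plus 10 ng/ml IL-23. Cells (15 × 10^6 per mouse) were given i.p. to 9-wk-old female recipients. PBS served as control. Mice were scored daily on a 0–5 scale, with atypical EAE scored separately.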"}, "Amyloid fibril formation": {"test": "Amyloid fibril formation", "assay_type": "physicochemical", "conditions": "physiological buffers; ThT staining; Fig. S1", "how_it_was_run": "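Hexapeptide (200 µg in 50 µl) was combined with 100 mM MES pH 7.4 and a 1 M solution at the appropriate pH, then incubated at 37°C. ThT (10 µM solution, pre-addition) was added. Fluorescence was read at 485 nm with excitation at 440 nm. Run in triplicate and repeated twice.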"}, "[5]": {"tested_on": "type 1 IFN (murine IFN-α4, 5, 12, and 13; consensus primers)", "test": "Type 1 IFN induced in PBCs of healthy C57BL/6 mice", "assay_type": "in vivo, mouse (C57BL/6)", "conditions": "compared with peptides that readily form fibrils"}, "[6]": {"conditions": "ref Kurnellas et al., 2013; cited from earlier work"}}, "note": "Entries after “also recorded” stand apart in the source; their conditions may differ."}
{"molecule": "Ac-VQIVYK-NH2 [Tau 623–628]", "values": [{"measurement": "solubility in physiological buffers", "setting": "[1]", "result": "limited solubility in physiological buffers"}]}
{"molecule": "O=c1[nH]c(=O)c2[nH]c(=O)[nH]c2[nH]1", "note": "[uric acid]", "values": [{"measurement": "therapeutic effect in EAE", "setting": "[2]", "result": "therapeutic benefit"}, {"measurement": "endocytosis and inflammasome induction", "setting": "[3]", "result": "endocytosed and induce inflammasomes with subsequent secretion of IL-1β by monocytes"}]}
{"molecule": "SSTNVG [Amylin 28–33]", "values": [{"measurement": "clinical signs of Th17-induced EAE, 2 µg", "setting": "[4]", "result": "therapeutic in Th17-induced EAE"}, {"measurement": "amyloid fibril formation in vitro", "setting": "Amyloid fibril formation", "result": "do not readily form fibrils in physiological buffers; also recorded: did not form detectable amounts of fibrils in vitro"}, {"measurement": "type 1 IFN production (summary)", "setting": "[5]", "result": "stimulated significantly less type 1 IFN production"}, {"measurement": "therapeutic effect of polar, nonionizable peptides in active EAE", "setting": "[6]", "result": "therapeutic"}]}
